The list is not random: actives were taken first. Their share in the collection is about 4.9%.
STAT1 act – activators of IFN-gamma induced STAT1 signaling. NIH 3T3 STAT1-luciferase reporter, luminescence; 100% = IFN-gamma alone, no compound. AID 932. 200,000 compounds, 2.6% hits. activation (% of control), % at 5.5 µM;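 active means activation above the screen-wide mean activation plus 3 SD, cut at about 130% in these data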;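 further: raw ratio to IFN-gamma control signal so 100% means no change and 0% no light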
FLuc inhib CS – counter-screen for luciferase assay inhibitors: firefly luciferase inhibition; ATPLite firefly luciferase biochemical luminescence, 10 min; inhibition, % at 10 µM; 200,000 compounds, 1.5% hits; P08659; AID 1006;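 active means inhibition above about 50% when tested at 10 µM, limit read from the data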
Target sequence (P08659 whole entry, looked up): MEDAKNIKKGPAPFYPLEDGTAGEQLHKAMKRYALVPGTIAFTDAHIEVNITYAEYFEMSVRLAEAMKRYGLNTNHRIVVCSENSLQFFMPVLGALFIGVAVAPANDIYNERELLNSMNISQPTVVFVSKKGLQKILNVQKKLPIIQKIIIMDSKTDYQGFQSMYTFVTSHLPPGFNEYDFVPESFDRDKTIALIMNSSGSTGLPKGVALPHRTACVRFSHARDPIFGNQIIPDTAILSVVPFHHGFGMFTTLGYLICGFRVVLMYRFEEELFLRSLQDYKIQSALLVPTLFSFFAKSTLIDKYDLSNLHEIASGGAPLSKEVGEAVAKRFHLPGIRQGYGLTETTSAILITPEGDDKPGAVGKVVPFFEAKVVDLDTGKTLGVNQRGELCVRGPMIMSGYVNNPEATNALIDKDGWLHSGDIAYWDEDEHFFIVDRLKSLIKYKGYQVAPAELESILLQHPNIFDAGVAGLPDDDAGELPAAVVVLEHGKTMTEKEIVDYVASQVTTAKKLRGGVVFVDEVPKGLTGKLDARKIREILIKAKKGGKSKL
FLuc stim CS – affects firefly luciferase, flagging false hits in luciferase stimulation screens | AID 1027 | ATPlite luciferase biochemical, luminescence, 10 min; 0 = ATP-free wells, 1 = DMSO control | activation factor at 10 µM | 200,000 tested, under 10 active;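 active means luciferase activation factor, scaled between plate controls, of at least 2 with compound at 10 µM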
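Material: Luciferase/luciferin reagent mix; Doses: test compounds dosed from 2 mM stocks in 100% DMSO; Schedule: 10 min incubation after luciferase reagent addition, room temperature; Measured by: luminescence from luciferase reaction; Read-out: luminescence gain marking luciferase activators.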
STAT3 activator – STAT3 signaling activation; AID 871; U3A cells, IL-6 STAT3-luciferase reporter, luminescence; 100% = signal with IL-6 EC80 alone; 190,000 compounds, 0.91% hits; activation (% of control), % at 5.6 µM;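 active means activation above the screen-wide mean of compound activation plus 3 SD, cut at about 130% in these data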;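 further: 0% = background luminescence of wells with medium and substrate only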
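Test system: STAT3-luciferase reporter U3A cells; Detection: reporter luminescence signal; Times: 1 h compound pre-exposure, 6 h IL-6 stimulation, 37 °C; Benchmarks: IL-6-only high control; Also added: IL-6 stimulus at 33 ng/mL final.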
STAT1 inh – inhibitors of IFN-gamma induced STAT1 signaling. 200,000 compounds, 0.35% hits. inhibition, % at 5.5 µM. NIH 3T3 STAT1-luciferase reporter, luminescence;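 active means inhibition above a set limit, the mean inhibition across all tested compounds plus 3 SD, cut at about 34% in these data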;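 further: 0% = IFN-gamma with DMSO and 100% = IFN-gamma with 300 µM nifuroxazide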
STAT3 blocker – inhibitors of IL-6 induced STAT3 signaling | 190,000 compounds, 0.89% hits | inhibition, % at 5.5 µM | AID 862 | U3A cells, IL-6 STAT3-luciferase reporter, luminescence; host cell line lacks STAT1;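 active means inhibition above the mean inhibition across all screened compounds plus 3 SD, cut at about 44% in these data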;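 further: 0% = DMSO only wells and 100% = 100 µM nifuroxazide control wells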
Numbers without * were called inactive; / = not tested or not shown.

SMILES	STAT1 act	FLuc inhib CS	FLuc stim CS	STAT3 activator	STAT1 inh	STAT3 blocker
O=C1CCCN1CCCNc1ncnc2sccc12	91.9	-2.3	1	100.8	7.3	5.8
O=[N+]([O-])c1ccc2nc(-c3ccccc3)[nH]c2c1	140.8*	27.1	0.7	99.2	-40.2	-1.5
CC(=O)Cc1nsc(Nc2ccc3c(c2)OCCO3)n1	147.9*	9.7	0.9	113.9	-52.3	-11.7
CCn1c(SCC(=O)Nc2ccc(-c3nc4ccc(C)cc4s3)cc2)nnc1-c1ccccc1	132.2*	3.9	1	106.1	-35.2	2.0
CCCc1ccc(C(=O)/C=C/N(C)C)cc1	126.2	74.1*	0.3	81.3	-29.7	30.4
CC(=O)c1cccc(NC(=O)c2c(C)nn(-c3ccccc3)c2Cl)c1	114.0	0.6	1	94.0	-16.6	8.5
Cc1ccc(C(=O)n2ncn(C)c2=S)cc1	96.0	-1.5	1	95.3	2.9	12.0
CCCCNC(=O)c1cc(-c2ccc(F)cc2)on1	135.6*	9.2	0.9	102.4	-38.6	-3.1
Cc1cc(C(=O)N2CCCC(C(=O)c3ccc4ccccc4c3)C2)n(C)n1 (stereo not drawn)	94.6	0.8	1	103.1	3.8	-0.1
COc1cc(/C=C(\C#N)C(=O)NC(C)C)cc(Cl)c1O	99.2	0.1	1	97.9	0.3	4.8
COC(=O)c1sc(NC(=S)NC(=O)c2ccccc2)nc1C	110.1	63.1*	0.4	119.7	-11.2	-19.1
Cc1ccc(COc2ccsc2C(=O)NNC(N)=S)cc1	97.0	-3.6	1	97.2	1.9	7.7
COc1ccc(-c2[nH]ncc2CN2CCC(N3CCSCC3)CC2)c(F)c1	105.8	-3.6	1	110.2	-6.3	-5.5
O=C(COC(=O)/C=C/c1ccco1)Nc1cccc([N+](=O)[O-])c1	84.1	-3.3	1	102.3	17.8	-0.5
COc1ccccc1C(=O)NNC(=O)c1nn(Cc2ccccc2)c(=O)c2ccccc12	92.2	0.2	1	134.9*	8.8	-37.7
O=C(CSc1ccccn1)NC1CCCC1	97.1	-2.7	1	97.2	3.0	5.5
Nc1c(-c2ccsc2)cnc2ncnn12	103.6	-1.3	1	113.8	-3.9	-10.7
COc1ccc(S(=O)(=O)N2CCN(Cc3c[nH]c4ccccc34)CC2)cc1	102.8	-7.6	1.1	121.3	-3.0	-15.3
NNc1nc2c(F)cccc2s1	146.4*	-2.6	1	152.1*	-51.4	-55.5
CC(=O)n1cc([C@H]2C=C(C(=O)N3CCN(Cc4ccc5c(c4)OCO5)CC3)O[C@@H](OCCCCO)C2)c2ccccc21	96.6	-4.1	1	/	5.2	/
COc1ccc(/C=N/NC(=O)c2nc(-c3ccccc3)cc(-c3ccccc3)n2)cc1O	130.8*	13.6	0.9	86.3	-34.6	14.7
Cc1ccc(C2(C)NC(=O)N(CC(=O)Nc3ccc4c(c3)OCO4)C2=O)cc1 (stereo not drawn)	87.4	-3.4	1	102.1	14.1	3.9
CC(=O)Nc1ccc(/C=C2/Sc3ccccc3C2=O)cc1	105.0	46.3	0.5	107.6	-7.4	-6.6
Cc1cc(C)n(CCCN2C(=O)c3cccc4cccc(c34)C2=O)n1	100.4	-3.5	1	81.5	-2.5	28.1
CCN(CC)S(=O)(=O)c1cccc(C(=O)NC(C)C(c2cccs2)N2CCCC2)c1 (stereo not drawn)	93.8	-7.4	1.1	99.8	5.9	2.7
SMILES	STAT1 act	FLuc inhib CS	FLuc stim CS	STAT3 activator	STAT1 inh	STAT3 blocker
O=C(O)c1cccc(N2C(=O)/C(=C/c3ccc([N+](=O)[O-])cc3)C=C2c2ccccc2)c1	62.4	4.6	1	46.1	39.5*	66.3*
COc1cc(NC(=O)C(C)C)ccc1NC(=O)c1ccco1	134.5*	35.1	0.6	92.6	-37.8	9.6
Cc1sc(NC(=S)NC(=O)c2ccco2)c(C(N)=O)c1C	107.2	8.8	0.9	101.6	-8.3	0.3
COc1ccc(N2CC(O)=C(c3nc(-c4ccc(F)cc4)cs3)C2=N)cc1OC	102.0	-4.2	1	96.9	-3.6	10.2
CCOc1ccc2nc(SCC(=O)c3cccs3)sc2c1	130.8*	-1.4	1	112.5	-33.2	-13.2
CC(=O)Nc1ccc2c(c1)OCO2	98.1	-4.4	1	103.5	3.7	1.0
Cc1oc(-c2cc(F)ccc2F)nc1CN1CCN(C)C(=O)[C@@H]1C	91.8	-4.7	1	99.2	8.7	6.7
Cc1cccc(C2c3[nH]c4ccccc4c3CCN2C(=O)Cc2nc(-c3ccccc3)n[nH]2)n1 (stereo not drawn)	97.6	-5.4	1.1	125.1	0.9	-23.1
CCn1ccc(C(=O)Nc2cccc(Cl)c2)n1	141.0*	22.1	0.8	103.7	-46.2	3.1
Nc1cc(Oc2ccc(F)cc2F)cc([N+](=O)[O-])c1	94.5	-2.5	1	95.1	4.4	8.0
Cc1cc([N+](=O)[O-])nn1CCC(=O)Nc1nccs1	109.8	-5.3	1.1	88.7	-12.6	15.6
CCc1cc(OCCOCCN(C)C)ccc1Cl	98.7	-1.8	1	95.2	1.5	4.3
O=C(CSc1ncnc2ccccc12)c1cccs1	118.8	70.1*	0.3	97.0	-20.1	8.1
CCc1ccc(OCC(=O)N/N=C(\C)c2ccc(-n3ccnc3)cc2)cc1	103.7	72.3*	0.3	111.6	-4.2	-11.5
CC(C)(C)c1csc(NC(=O)c2ccc(Cl)s2)n1	137.4*	0.1	1	71.7	-40.7	35.4
CCN(Cc1ccncc1)C(=O)CCc1nnc(CCC2CCCCC2)o1	107.9	-3.0	1	104.4	-8.6	0.9
CCN(CC)C(=S)SCC(=O)c1ccc(F)cc1	132.7*	2.2	1	113.1	-36.3	-3.6
CCN(CC)S(=O)(=O)c1cccc(C(=O)N/N=C(\C)c2cccs2)c1	128.7*	47.1	0.5	103.1	-33.5	0.1
CCOc1cc(/C=N/NC(=O)c2cccs2)cc([N+](=O)[O-])c1O	128.6*	5.0	0.9	93.7	-33.4	10.7
Cc1ccc(Nc2c(-c3ccc(N4CCOCC4)cc3)nc3ncccn23)cc1	81.2	-1.8	1	91.8	20.6	9.5
COc1ccc2nc(-c3cccc(N)c3)[nH]c2c1	118.8	86.7*	0.1	81.8	-20.3	24.0
CCc1ccc(C2c3[nH]c4ccccc4c3CCN2C(=O)c2cc(C)nn2C)cc1 (stereo not drawn)	87.7	-5.1	1.1	133.4*	13.1	-31.5
O=C(Nc1ncc(Cc2cccc(Cl)c2)s1)C1CCCO1 (stereo not drawn)	117.0	-0.6	1	82.6	-18.6	23.6

Screens deposited in PubChem by several laboratories.
